According to ChEMBL document CHEMBL1817556, “Substituted lactam and cyclic azahemiacetals modulate Pseudomonas aeruginosa quorum sensing” (Bioorg Med Chem, 2011):
Values belong to the molecule of their own block, whether it stands above or below them.

Tests used:
[1] = biological target: 3-(3-hydroxydecanoyloxy)decanoate synthase (Pseudomonas aeruginosa (strain ATCC 15692 / PAO1 / 1C / PRS 101 / LMG12228)) (UniProt Q51559); assay: Modulation of Pseudomonas aeruginosa lacZ-fused rhlA expressed in Escherichia coli DH5alpha co-expressing Ptac-rhlR assessed as C4-AHL-induced effect at 0.17 mM after 4 hrs by beta-galactosidase assay relative to control
In short: (§1)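 rhl reporter: E. coli DH5α carrying pECP61.5 (Ptac-rhlR, PrhlA-lacZ) was grown overnight in LB with ampicillin (100 μg/ml) only, then diluted to OD600 0.150. It was induced with 1 mM IPTG, and 2 μM C4-HSL plus compound or DMSO were added at OD600 1.0. Cultures were shaken 4 h at 37 °C. β-Galactosidase activity was read in Miller units as % of the solvent sample. Triplicates per biological replicate, at least two repeats; paired two-tailed t-test.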

[2] = biological target: T1, Acyl-homoserine-lactone synthase (Pseudomonas aeruginosa (strain ATCC 15692 / PAO1 / 1C / PRS 101 / LMG12228)) (UniProt P33883); assay: Modulation of Pseudomonas aeruginosa lacZ-fused lasI expressed in Escherichia coli DH5alpha co-expressing pBAD-lasR assessed as 3-oxo-C12-AHL-induced effect at 0.33 mM after 3 hrs by beta-galactosidase assay relative to control
T1 sequence (whole entry): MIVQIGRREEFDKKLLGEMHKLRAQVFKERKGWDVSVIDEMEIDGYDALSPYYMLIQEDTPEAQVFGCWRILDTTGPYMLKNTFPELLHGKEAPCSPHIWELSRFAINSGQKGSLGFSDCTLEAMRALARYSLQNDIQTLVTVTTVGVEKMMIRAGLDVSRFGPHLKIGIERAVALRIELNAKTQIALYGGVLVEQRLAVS
In short: (§2)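 E. coli DH5α carrying pSC11 (PlasI-lacZ translational fusion) and pJN105L (PBAD-lasR) was grown overnight in LB with ampicillin (100 μg/ml) and gentamicin (15 μg/ml), then diluted to OD600 0.150. Arabinose (0.2% w/v), 3-oxo-C12-AHL (2 μM) and test compound or DMSO were added. Cultures were shaken 3 h at 37 °C. β-Galactosidase activity was read in Miller units and expressed as % of the solvent sample. Triplicates per biological replicate, repeated at least twice; paired two-tailed t-test.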

[3] = biological target: T1, Acyl-homoserine-lactone synthase (Pseudomonas aeruginosa (strain ATCC 15692 / PAO1 / 1C / PRS 101 / LMG12228)); assay: Modulation of Pseudomonas aeruginosa lacZ-fused lasI expressed in Escherichia coli DH5alpha co-expressing pBAD-lasR assessed as 3-oxo-C12-AHL-induced effect at 0.67 mM after 3 hrs by beta-galactosidase assay relative to control; in short: as §2
[4] = biological target: 3-(3-hydroxydecanoyloxy)decanoate synthase (Pseudomonas aeruginosa (strain ATCC 15692 / PAO1 / 1C / PRS 101 / LMG12228)) (UniProt Q51559); assay: Modulation of Pseudomonas aeruginosa lacZ-fused rhlA expressed in Escherichia coli DH5alpha co-expressing Ptac-rhlR assessed as C4-AHL-induced effect at 0.33 mM after 4 hrs by beta-galactosidase assay relative to control; in short: as §1
[5] = biological target: T1, Acyl-homoserine-lactone synthase (Pseudomonas aeruginosa (strain ATCC 15692 / PAO1 / 1C / PRS 101 / LMG12228)); assay: Modulation of Pseudomonas aeruginosa lacZ-fused lasI expressed in Escherichia coli DH5alpha co-expressing pBAD-lasR assessed as 3-oxo-C12-AHL-induced effect at 0.50 mM after 3 hrs by beta-galactosidase assay relative to control; in short: as §2
[6] = biological target: 3-(3-hydroxydecanoyloxy)decanoate synthase (Pseudomonas aeruginosa (strain ATCC 15692 / PAO1 / 1C / PRS 101 / LMG12228)) (UniProt Q51559); assay: Modulation of Pseudomonas aeruginosa lacZ-fused rhlA expressed in Escherichia coli DH5alpha co-expressing Ptac-rhlR assessed as C4-AHL-induced effect at 0.50 mM after 4 hrs by beta-galactosidase assay relative to control; in short: as §1
[7] = biological target: 3-(3-hydroxydecanoyloxy)decanoate synthase (Pseudomonas aeruginosa (strain ATCC 15692 / PAO1 / 1C / PRS 101 / LMG12228)) (UniProt Q51559); assay: Modulation of Pseudomonas aeruginosa lacZ-fused rhlA expressed in Escherichia coli DH5alpha co-expressing Ptac-rhlR assessed as C4-AHL-induced effect at 0.67 mM after 4 hrs by beta-galactosidase assay relative to control
In short: (§3)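 E. coli DH5α carrying pECP61.5 (Ptac-rhlR, PrhlA-lacZ), grown overnight in LB with ampicillin 100 μg/ml and diluted to OD600 0.150. At OD600 1.0, 1 mM IPTG, 2 μM C4-HSL and compound or DMSO were added. Cultures were shaken 4 h at 37 °C, then β-galactosidase was read in Miller units. Activity is % of solvent sample, from triplicates per biological replicate, with at least two repeats.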

[8] = biological target: T1, Acyl-homoserine-lactone synthase (Pseudomonas aeruginosa (strain ATCC 15692 / PAO1 / 1C / PRS 101 / LMG12228)); assay: Modulation of Pseudomonas aeruginosa lacZ-fused lasI expressed in Escherichia coli DH5alpha co-expressing pBAD-lasR assessed as 3-oxo-C12-AHL-induced effect at 0.17 mM after 3 hrs by beta-galactosidase assay relative to control; in short: as §2
[9] = biological target: T1, Acyl-homoserine-lactone synthase (Pseudomonas aeruginosa (strain ATCC 15692 / PAO1 / 1C / PRS 101 / LMG12228)); assay: Modulation of Pseudomonas aeruginosa lacZ-fused lasI expressed in Escherichia coli DH5alpha co-expressing pBAD-lasR assessed as 3-oxo-C12-AHL-induced effect at 0.19 mM after 3 hrs by beta-galactosidase assay relative to control; in short: as §2
[10] = biological target: 3-(3-hydroxydecanoyloxy)decanoate synthase (Pseudomonas aeruginosa (strain ATCC 15692 / PAO1 / 1C / PRS 101 / LMG12228)) (UniProt Q51559); assay: Modulation of Pseudomonas aeruginosa lacZ-fused rhlA expressed in Escherichia coli DH5alpha co-expressing Ptac-rhlR assessed as C4-AHL-induced effect at 0.78 mM after 4 hrs by beta-galactosidase assay relative to control; in short: as §3
[11] = biological target: T1, Acyl-homoserine-lactone synthase (Pseudomonas aeruginosa (strain ATCC 15692 / PAO1 / 1C / PRS 101 / LMG12228)); assay: Modulation of Pseudomonas aeruginosa lacZ-fused lasI expressed in Escherichia coli DH5alpha co-expressing pBAD-lasR assessed as 3-oxo-C12-AHL-induced effect at 0.58 mM after 3 hrs by beta-galactosidase assay relative to control; in short: as §2
[12] = biological target: 3-(3-hydroxydecanoyloxy)decanoate synthase (Pseudomonas aeruginosa (strain ATCC 15692 / PAO1 / 1C / PRS 101 / LMG12228)) (UniProt Q51559); assay: Modulation of Pseudomonas aeruginosa lacZ-fused rhlA expressed in Escherichia coli DH5alpha co-expressing Ptac-rhlR assessed as C4-AHL-induced effect at 0.39 mM after 4 hrs by beta-galactosidase assay relative to control; in short: as §1
[13] = biological target: T1, Acyl-homoserine-lactone synthase (Pseudomonas aeruginosa (strain ATCC 15692 / PAO1 / 1C / PRS 101 / LMG12228)); assay: Modulation of Pseudomonas aeruginosa lacZ-fused lasI expressed in Escherichia coli DH5alpha co-expressing pBAD-lasR assessed as 3-oxo-C12-AHL-induced effect at 0.39 mM after 3 hrs by beta-galactosidase assay relative to control; in short: as §2
[14] = biological target: T1, Acyl-homoserine-lactone synthase (Pseudomonas aeruginosa (strain ATCC 15692 / PAO1 / 1C / PRS 101 / LMG12228)); assay: Modulation of Pseudomonas aeruginosa lacZ-fused lasI expressed in Escherichia coli DH5alpha co-expressing pBAD-lasR assessed as 3-oxo-C12-AHL-induced effect at 0.78 mM after 3 hrs by beta-galactosidase assay relative to control; in short: as §2
[15] = biological target: 3-(3-hydroxydecanoyloxy)decanoate synthase (Pseudomonas aeruginosa (strain ATCC 15692 / PAO1 / 1C / PRS 101 / LMG12228)) (UniProt Q51559); assay: Modulation of Pseudomonas aeruginosa lacZ-fused rhlA expressed in Escherichia coli DH5alpha co-expressing Ptac-rhlR assessed as C4-AHL-induced effect at 0.19 mM after 4 hrs by beta-galactosidase assay relative to control; in short: as §1
[16] = biological target: 3-(3-hydroxydecanoyloxy)decanoate synthase (Pseudomonas aeruginosa (strain ATCC 15692 / PAO1 / 1C / PRS 101 / LMG12228)) (UniProt Q51559); assay: Modulation of Pseudomonas aeruginosa lacZ-fused rhlA expressed in Escherichia coli DH5alpha co-expressing Ptac-rhlR assessed as C4-AHL-induced effect at 0.58 mM after 4 hrs by beta-galactosidase assay relative to control; in short: as §3
[17] = biological target: 3-(3-hydroxydecanoyloxy)decanoate synthase (Pseudomonas aeruginosa (strain ATCC 15692 / PAO1 / 1C / PRS 101 / LMG12228)) (UniProt Q51559); assay: Modulation of Pseudomonas aeruginosa lacZ-fused rhlA expressed in Escherichia coli DH5alpha co-expressing Ptac-rhlR assessed as C4-AHL-induced effect at 0.23 mM after 4 hrs by beta-galactosidase assay relative to control; in short: as §1
[18] = biological target: T1, Acyl-homoserine-lactone synthase (Pseudomonas aeruginosa (strain ATCC 15692 / PAO1 / 1C / PRS 101 / LMG12228)); assay: Modulation of Pseudomonas aeruginosa lacZ-fused lasI expressed in Escherichia coli DH5alpha co-expressing pBAD-lasR assessed as 3-oxo-C12-AHL-induced effect at 0.92 mM after 3 hrs by beta-galactosidase assay relative to control; in short: as §2
[19] = biological target: T1, Acyl-homoserine-lactone synthase (Pseudomonas aeruginosa (strain ATCC 15692 / PAO1 / 1C / PRS 101 / LMG12228)); assay: Modulation of Pseudomonas aeruginosa lacZ-fused lasI expressed in Escherichia coli DH5alpha co-expressing pBAD-lasR assessed as 3-oxo-C12-AHL-induced effect at 0.46 mM after 3 hrs by beta-galactosidase assay relative to control; in short: as §2
[20] = biological target: T1, Acyl-homoserine-lactone synthase (Pseudomonas aeruginosa (strain ATCC 15692 / PAO1 / 1C / PRS 101 / LMG12228)); assay: Modulation of Pseudomonas aeruginosa lacZ-fused lasI expressed in Escherichia coli DH5alpha co-expressing pBAD-lasR assessed as 3-oxo-C12-AHL-induced effect at 0.23 mM after 3 hrs by beta-galactosidase assay relative to control; in short: as §2
[21] = biological target: T1, Acyl-homoserine-lactone synthase (Pseudomonas aeruginosa (strain ATCC 15692 / PAO1 / 1C / PRS 101 / LMG12228)); assay: Modulation of Pseudomonas aeruginosa lacZ-fused lasI expressed in Escherichia coli DH5alpha co-expressing pBAD-lasR assessed as 3-oxo-C12-AHL-induced effect at 0.69 mM after 3 hrs by beta-galactosidase assay relative to control; in short: as §2
[22] = biological target: 3-(3-hydroxydecanoyloxy)decanoate synthase (Pseudomonas aeruginosa (strain ATCC 15692 / PAO1 / 1C / PRS 101 / LMG12228)) (UniProt Q51559); assay: Modulation of Pseudomonas aeruginosa lacZ-fused rhlA expressed in Escherichia coli DH5alpha co-expressing Ptac-rhlR assessed as C4-AHL-induced effect at 0.69 mM after 4 hrs by beta-galactosidase assay relative to control; in short: as §3
[23] = biological target: 3-(3-hydroxydecanoyloxy)decanoate synthase (Pseudomonas aeruginosa (strain ATCC 15692 / PAO1 / 1C / PRS 101 / LMG12228)) (UniProt Q51559); assay: Modulation of Pseudomonas aeruginosa lacZ-fused rhlA expressed in Escherichia coli DH5alpha co-expressing Ptac-rhlR assessed as C4-AHL-induced effect at 0.46 mM after 4 hrs by beta-galactosidase assay relative to control; in short: as §1
[24] = biological target: 3-(3-hydroxydecanoyloxy)decanoate synthase (Pseudomonas aeruginosa (strain ATCC 15692 / PAO1 / 1C / PRS 101 / LMG12228)) (UniProt Q51559); assay: Modulation of Pseudomonas aeruginosa lacZ-fused rhlA expressed in Escherichia coli DH5alpha co-expressing Ptac-rhlR assessed as C4-AHL-induced effect at 0.92 mM after 4 hrs by beta-galactosidase assay relative to control; in short: as §3

Activity [1]: 103%
Activity [2]: 32%
Activity [3]: 11%
Activity [4]: 106%
Activity [5]: 18%
Activity [6]: 109%
Activity [7]: 106%
Activity [8]: 52%
Structure (SMILES): CCCCCCCCCCCCSC[C@@H]1CCC(=O)N1

Activity [9]: 72%
Activity [10]: 137%
Activity [11]: 18%
Activity [12]: 115%
Activity [13]: 26%
Activity [14]: 6%
Activity [15]: 95%
Activity [16]: 108%
Structure (SMILES): CCCCCCCCCSC[C@@H]1CCC(=O)N1

Activity [17]: 26%
Activity [18]: 0%
Activity [19]: 0%
Activity [20]: 109%
Activity [21]: 0%
Activity [22]: 0%
Activity [23]: 0.2%
Activity [24]: 0%
Structure (SMILES): CCCCCCSC[C@@H]1CCC(O)N1 (mixture of isomers)
